In ChEMBL document CHEMBL1125064, “Synthesis and antiviral activity of (S)-9-[4-hydroxy-3-(phosphonomethoxy)butyl]guanine” (1990) one finds IC50 data, which are given here for four molecules.

What all share (assay type): functional
The subject of experiment [1] is Human alphaherpesvirus 2. In words: Antiviral activity against herpesvirus HSV-2 in G strain in tissue culture in Vero cells. Conditions: Human alphaherpesvirus 2, Vero; read-out: ID50 (the source's name). In short, it runs like this:
(§1)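 HSV-1 strain BWS or HSV-2 strain G plaque-reduction assay in Vero cells; ID50 reported in µg/mL.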

For experiment [2], the system named is Human betaherpesvirus 5. In words: Antiviral activity against herpesvirus HCMV in AD-169 strain in […] cells. To be noted: read-out: ID50 (the source's name). In short, it runs like this:
(§2)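 HCMV strain AD-169 plaque-reduction assay in MRC-5 cells (human lung fibroblasts); ID50 reported in µg/mL.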

Experiment [3] is described as follows: Antiviral activity against herpesvirus […] cells in tissue culture. Conditions: Homo sapiens; read-out: ID50 (the source's name).
For experiment [4], the system named is Vero. In words: Antiviral activity against herpesvirus vero cells in tissue culture. Conditions: Chlorocebus sabaeus, read-out: ID50 (the source's name).
Experiment [5] relates to Human alphaherpesvirus 1. In words: Antiviral activity against herpesvirus HSV-1 in BWS strain in Vero cells. To be noted: Human alphaherpesvirus 1, Vero; read-out: ID50 (the source's name). In short, it runs like this: as §1
For experiment [6], the system named is Human betaherpesvirus 5. Description: Antiviral activity against herpesvirus HCMV in AD-169 strain in tissue culture. Conditions: read-out: ID50 (the source's name). A digest of the protocol:
as §2

Experiment [7] has as its system Human alphaherpesvirus 2. Description: Antiviral activity against herpesvirus HSV-2 in G strain in tissue culture. Conditions: read-out: ID50 (the source's name). In short, it runs like this: as §1
In experiment [8] the test system is Human alphaherpesvirus 1. Description: Antiviral activity against herpesvirus HSV-1 in BWS strain in tissue culture. Conditions: read-out: ID50 (the source's name). A digest of the protocol: as §1
Experiment [9] in a line: Antiviral activity against herpesvirus […] cells in tissue culture. To be noted: Homo sapiens; read-out: ID50 (the source's name).
The test system of experiment [10] is Vero. In words: Antiviral activity against herpesvirus vero cells in tissue culture. To be noted: Chlorocebus sabaeus, read-out: ID50 (the source's name).

SMILES strings stand for the structures. ≈ marks a conversion by molar mass, not a printed value. A value given as a limit tells only on which side of the number the result lay.

As for `Nc1nc(O)c2ncn(CC[C@@H](CO)OCP(=O)(O)O)c2n1`, the IC50 with Human alphaherpesvirus 2 [1] was 97 µg/mL (≈ 291 µM); in the experiment with Human betaherpesvirus 5 [2] it was 1 µg/mL (≈ 3 µM); in experiment [3], 10 µg/mL (≈ 30 µM); in the experiment with Vero [4] it was > 100 µg/mL; in the experiment with Human alphaherpesvirus 1 [5], > 100 µg/mL.
In the case of `Nc1ccn(CC[C@@H](CO)OCP(=O)(O)O)c(=O)n1`, the IC50 (in the experiment on Human alphaherpesvirus 2 [1]; in the experiment on Human betaherpesvirus 5 [2]; in experiment [3]; in the experiment on Vero [4]; in the experiment on Human alphaherpesvirus 1 [5]) was > 100 µg/mL each time.
For the molecule `Nc1ncnc2c1ncn2CC[C@@H](CO)OCP(=O)(O)O`, the IC50 (in the experiment with Human alphaherpesvirus 2 [1]; in the experiment on Human betaherpesvirus 5 [2]; in experiment [3]; with Vero [4]; in the experiment on Human alphaherpesvirus 1 [5]) was > 100 µg/mL in each case.
In the case of `Nc1nc2c(ncn2COC(CO)CO)c(=O)[nH]1` [GANCICLOVIR], the IC50 was 5 µg/mL (≈ 19.6 µM) in the experiment with Human betaherpesvirus 5 [6]; 1.6 µg/mL (≈ 6.27 µM) in the experiment on Human alphaherpesvirus 2 [7]; 0.2 µg/mL (≈ 0.784 µM) with Human alphaherpesvirus 1 [8]; > 100 µg/mL in experiment [9]; > 100 µg/mL in the experiment with Vero [10].
